Reference: PMC4501086 (Nature, 2014)
Read-outs that look alike come from different tables or passages of the source.

Legend:
[1] = tested on: CD69 expression in anti-IgM stimulated whole blood; assay: anti-IgM stimulated human whole blood, FACS for CD69; assay type: cell-based; conditions: read-out: anti-IgM stimulated whole blood CD69 expression IC50
[2] = tested on: chronic lymphocytic leukaemia (CLL) and non-Hodgkin's lymphoma; conditions: cited from earlier work
[3] = tested on: 72 protein kinases; assay: KinaseProfiler assay; assay type: biochemical; conditions: at ≤ 10 μM
[4] = molecular target: p110δ (Homo sapiens, UniProt O00329); assay: PI3K isoform inhibition, Ki and IC50; assay type: biochemical
[5] = molecular target: p110α (Homo sapiens, UniProt P42336); assay: PI3K isoform inhibition, Ki and IC50; assay type: biochemical
[6] = molecular target: p110β (Homo sapiens, UniProt P42338); assay: PI3K isoform inhibition, Ki and IC50; assay type: biochemical
[7] = molecular target: p110γ (Homo sapiens, UniProt P48736); assay: PI3K isoform inhibition, Ki and IC50; assay type: biochemical
[8] = tested on: 4T1 tumour; assay: 4T1 breast cancer model, orthotopic in mammary fat pad, oral PI-3065; assay type: in vivo, female WT BALB/c mice; conditions: 75 mg/kg daily per os
How it was run: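 Luciferase-labelled 4T1 cells (10^5) inoculated into the mammary/breast fat pad 12 h after the first oral dose of vehicle or test compound (75 mg/kg daily, 36 days). Tumour growth followed by luciferase imaging and caliper volume. Tumour weight and luciferase activity measured in tumours excised 35 days after inoculation. Metastasis incidence by H&E histology as % of tumour-bearing mice. Body weight change from day 0. Mann-Whitney test.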

[9] = tested on: 4T1 cells; assay: Proliferation of 4T1 cells in vitro; assay type: cell-based, mouse; conditions: 4 h treatment, washing, MTS staining after 48 h culture
[10] = tested on: pancreatic ductal adenocarcinoma (PDAC); assay: KPC model of pancreatic ductal adenocarcinoma, treatment of palpable disease; assay type: in vivo, KPC mice
How it was run: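 KPC mice (endogenous mutant KrasG12D and p53R172H in Pdx1+ pancreatic cells) developed palpable disease before vehicle or test compound (75 mg/kg) began. Read-outs were survival, macrometastases and pathology by H&E, Treg (% of CD4+) and CD44high cells (% of CD8+) in draining lymph nodes, and CD8+ cells (% of CD45+) in normal pancreas versus PDAC lesions. Mann-Whitney test.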

[11] = 36 consecutive days, 4T1 tumour-bearing mice
[12] = 75 mg/kg, treatment after palpable disease

Chain of p110β (P42338 whole entry, species assumed, canonical isoform): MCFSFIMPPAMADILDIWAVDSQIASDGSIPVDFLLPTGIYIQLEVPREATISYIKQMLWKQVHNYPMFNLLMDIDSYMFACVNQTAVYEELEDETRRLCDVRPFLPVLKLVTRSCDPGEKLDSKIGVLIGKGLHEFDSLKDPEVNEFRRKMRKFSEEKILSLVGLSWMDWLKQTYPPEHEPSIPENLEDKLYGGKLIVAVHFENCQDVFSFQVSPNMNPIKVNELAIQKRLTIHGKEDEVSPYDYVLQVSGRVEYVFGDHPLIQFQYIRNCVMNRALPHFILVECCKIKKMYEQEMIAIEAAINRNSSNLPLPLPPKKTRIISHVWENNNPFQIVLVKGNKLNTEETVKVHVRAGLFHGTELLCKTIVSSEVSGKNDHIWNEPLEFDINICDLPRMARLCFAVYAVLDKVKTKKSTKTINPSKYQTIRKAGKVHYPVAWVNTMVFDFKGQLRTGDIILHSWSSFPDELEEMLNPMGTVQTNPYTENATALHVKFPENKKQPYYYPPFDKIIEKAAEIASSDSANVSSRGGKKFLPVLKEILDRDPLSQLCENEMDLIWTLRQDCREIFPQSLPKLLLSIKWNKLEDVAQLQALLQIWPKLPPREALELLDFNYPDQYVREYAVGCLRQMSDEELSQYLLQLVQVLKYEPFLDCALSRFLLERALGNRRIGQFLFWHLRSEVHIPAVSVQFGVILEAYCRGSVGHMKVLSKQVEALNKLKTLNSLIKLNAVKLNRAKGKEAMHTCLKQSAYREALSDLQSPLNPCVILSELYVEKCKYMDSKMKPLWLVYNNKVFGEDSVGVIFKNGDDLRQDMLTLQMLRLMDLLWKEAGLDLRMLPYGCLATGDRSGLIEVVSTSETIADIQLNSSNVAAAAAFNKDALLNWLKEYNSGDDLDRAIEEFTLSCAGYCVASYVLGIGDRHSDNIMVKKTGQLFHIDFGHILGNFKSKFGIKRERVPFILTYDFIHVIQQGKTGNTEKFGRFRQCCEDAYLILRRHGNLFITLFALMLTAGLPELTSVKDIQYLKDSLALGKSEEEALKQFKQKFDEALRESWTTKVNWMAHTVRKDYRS
Chain of p110β (P27986 whole entry partner, species assumed, canonical isoform): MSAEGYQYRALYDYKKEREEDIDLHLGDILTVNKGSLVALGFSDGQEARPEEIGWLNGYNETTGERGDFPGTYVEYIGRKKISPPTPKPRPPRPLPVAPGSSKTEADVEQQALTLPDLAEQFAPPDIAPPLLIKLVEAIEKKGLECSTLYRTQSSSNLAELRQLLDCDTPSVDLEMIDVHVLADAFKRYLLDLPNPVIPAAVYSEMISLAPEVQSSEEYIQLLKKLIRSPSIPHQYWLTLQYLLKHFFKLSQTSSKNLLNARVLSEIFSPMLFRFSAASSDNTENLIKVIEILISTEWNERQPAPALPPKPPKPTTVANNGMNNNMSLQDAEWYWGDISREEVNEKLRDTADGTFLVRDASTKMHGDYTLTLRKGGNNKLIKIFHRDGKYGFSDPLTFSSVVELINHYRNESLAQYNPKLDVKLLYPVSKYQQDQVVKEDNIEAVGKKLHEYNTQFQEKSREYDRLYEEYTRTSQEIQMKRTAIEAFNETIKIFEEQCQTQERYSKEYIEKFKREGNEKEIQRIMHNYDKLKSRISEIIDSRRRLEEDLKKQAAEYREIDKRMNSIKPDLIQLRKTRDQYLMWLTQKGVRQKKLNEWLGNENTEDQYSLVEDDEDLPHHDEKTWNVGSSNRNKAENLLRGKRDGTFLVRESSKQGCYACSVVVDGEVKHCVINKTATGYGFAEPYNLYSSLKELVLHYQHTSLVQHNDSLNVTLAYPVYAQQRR
Chain of p110γ (P48736 whole entry, species assumed, canonical isoform): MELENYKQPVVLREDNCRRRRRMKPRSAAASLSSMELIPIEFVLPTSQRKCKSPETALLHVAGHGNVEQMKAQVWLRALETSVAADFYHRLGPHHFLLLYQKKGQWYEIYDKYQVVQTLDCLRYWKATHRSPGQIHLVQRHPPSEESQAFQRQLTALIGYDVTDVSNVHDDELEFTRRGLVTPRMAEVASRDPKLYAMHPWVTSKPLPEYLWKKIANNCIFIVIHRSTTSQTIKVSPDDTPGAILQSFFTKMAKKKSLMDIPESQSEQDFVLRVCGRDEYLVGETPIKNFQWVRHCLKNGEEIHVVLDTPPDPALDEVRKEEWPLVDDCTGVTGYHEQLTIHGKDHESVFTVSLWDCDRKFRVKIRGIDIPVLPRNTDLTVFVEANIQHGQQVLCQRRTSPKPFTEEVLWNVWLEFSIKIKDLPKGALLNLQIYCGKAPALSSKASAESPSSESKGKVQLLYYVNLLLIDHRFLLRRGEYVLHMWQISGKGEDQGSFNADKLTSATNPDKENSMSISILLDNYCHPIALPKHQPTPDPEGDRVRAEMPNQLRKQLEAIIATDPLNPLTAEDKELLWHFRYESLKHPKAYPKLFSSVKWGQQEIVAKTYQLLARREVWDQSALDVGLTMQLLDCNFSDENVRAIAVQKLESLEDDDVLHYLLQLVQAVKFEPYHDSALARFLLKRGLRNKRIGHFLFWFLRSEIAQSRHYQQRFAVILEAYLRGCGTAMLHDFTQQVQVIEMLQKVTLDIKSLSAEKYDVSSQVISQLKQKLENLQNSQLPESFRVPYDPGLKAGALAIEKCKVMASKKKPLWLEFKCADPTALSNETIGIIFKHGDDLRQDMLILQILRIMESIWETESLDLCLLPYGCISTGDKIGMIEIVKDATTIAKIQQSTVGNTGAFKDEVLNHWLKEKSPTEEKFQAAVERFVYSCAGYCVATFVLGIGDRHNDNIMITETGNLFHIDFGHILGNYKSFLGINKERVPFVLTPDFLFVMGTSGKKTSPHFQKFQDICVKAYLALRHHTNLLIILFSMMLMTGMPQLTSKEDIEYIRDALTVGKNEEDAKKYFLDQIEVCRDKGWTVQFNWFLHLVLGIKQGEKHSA
Chain of p110δ (O00329 whole entry, species assumed, canonical isoform): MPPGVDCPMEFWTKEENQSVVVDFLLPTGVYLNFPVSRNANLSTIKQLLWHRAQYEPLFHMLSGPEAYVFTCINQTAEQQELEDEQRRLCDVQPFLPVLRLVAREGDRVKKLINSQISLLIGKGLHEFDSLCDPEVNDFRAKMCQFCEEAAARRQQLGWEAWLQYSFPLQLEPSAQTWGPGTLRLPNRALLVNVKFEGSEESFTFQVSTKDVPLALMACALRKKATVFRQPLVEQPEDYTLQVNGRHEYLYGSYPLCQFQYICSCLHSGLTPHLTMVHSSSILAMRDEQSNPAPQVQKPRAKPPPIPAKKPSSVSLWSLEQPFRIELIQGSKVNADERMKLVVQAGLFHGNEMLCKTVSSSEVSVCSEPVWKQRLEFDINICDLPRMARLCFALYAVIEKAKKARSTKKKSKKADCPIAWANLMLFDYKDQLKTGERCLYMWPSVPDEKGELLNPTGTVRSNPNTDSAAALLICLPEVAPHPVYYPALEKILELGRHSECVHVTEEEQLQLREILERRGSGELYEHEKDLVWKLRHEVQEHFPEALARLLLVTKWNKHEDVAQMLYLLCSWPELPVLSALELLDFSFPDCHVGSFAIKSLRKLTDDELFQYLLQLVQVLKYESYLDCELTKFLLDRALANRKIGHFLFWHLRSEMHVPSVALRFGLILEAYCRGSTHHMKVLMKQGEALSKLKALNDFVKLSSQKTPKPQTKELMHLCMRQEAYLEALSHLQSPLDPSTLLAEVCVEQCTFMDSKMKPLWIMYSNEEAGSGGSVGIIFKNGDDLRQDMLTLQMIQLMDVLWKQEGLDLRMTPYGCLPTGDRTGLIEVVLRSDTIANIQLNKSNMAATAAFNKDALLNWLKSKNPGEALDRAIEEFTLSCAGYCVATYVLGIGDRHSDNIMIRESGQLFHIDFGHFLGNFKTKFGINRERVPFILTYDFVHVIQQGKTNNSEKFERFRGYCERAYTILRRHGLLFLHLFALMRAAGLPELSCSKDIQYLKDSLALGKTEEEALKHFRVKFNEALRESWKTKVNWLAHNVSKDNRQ
Chain of p110δ (P27986 whole entry partner, species assumed, canonical isoform): as the sequence (P27986 whole entry partner, species assumed, canonical isoform) above
Chain of p110α (P42336 whole entry, species assumed, canonical isoform): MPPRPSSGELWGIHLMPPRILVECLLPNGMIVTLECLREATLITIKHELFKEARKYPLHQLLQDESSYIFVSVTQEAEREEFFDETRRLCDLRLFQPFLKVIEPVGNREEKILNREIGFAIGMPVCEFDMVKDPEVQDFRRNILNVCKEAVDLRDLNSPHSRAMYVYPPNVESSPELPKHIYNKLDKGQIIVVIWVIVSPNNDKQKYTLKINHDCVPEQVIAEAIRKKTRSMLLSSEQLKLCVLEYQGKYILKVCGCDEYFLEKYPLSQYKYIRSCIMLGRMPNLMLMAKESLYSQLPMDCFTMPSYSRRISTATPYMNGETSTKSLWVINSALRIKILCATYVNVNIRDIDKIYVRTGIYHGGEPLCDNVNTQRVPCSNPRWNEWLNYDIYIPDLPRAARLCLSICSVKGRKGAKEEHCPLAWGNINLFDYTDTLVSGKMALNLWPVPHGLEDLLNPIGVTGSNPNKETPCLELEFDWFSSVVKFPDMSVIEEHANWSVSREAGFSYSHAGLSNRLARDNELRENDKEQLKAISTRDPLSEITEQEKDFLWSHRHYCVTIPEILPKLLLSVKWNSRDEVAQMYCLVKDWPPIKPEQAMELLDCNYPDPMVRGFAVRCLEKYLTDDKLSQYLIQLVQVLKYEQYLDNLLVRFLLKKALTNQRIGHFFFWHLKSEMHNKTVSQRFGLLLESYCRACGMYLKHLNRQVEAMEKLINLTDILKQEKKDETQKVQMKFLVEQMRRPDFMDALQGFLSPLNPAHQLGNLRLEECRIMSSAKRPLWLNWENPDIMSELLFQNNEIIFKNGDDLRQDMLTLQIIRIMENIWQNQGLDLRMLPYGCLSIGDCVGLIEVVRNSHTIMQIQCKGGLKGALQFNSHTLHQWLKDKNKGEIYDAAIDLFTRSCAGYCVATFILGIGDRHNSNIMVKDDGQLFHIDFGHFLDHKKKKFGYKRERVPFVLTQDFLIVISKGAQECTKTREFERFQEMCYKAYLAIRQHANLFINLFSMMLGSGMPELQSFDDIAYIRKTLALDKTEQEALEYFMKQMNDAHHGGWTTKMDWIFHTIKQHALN
Chain of p110α (P27986 whole entry partner, species assumed, canonical isoform): as the sequence (P27986 whole entry partner, species assumed, canonical isoform) above

Structure (SMILES) | IC50 ([1]; human whole blood, anti-IgM, FACS for CD69) | IC50 ([1]; Homo sapiens) | therapeutic impact in patients [2] | activity against 72 protein kinases [3] | Ki [4] | Ki [5] | IC50 [6] | Ki [6] | IC50 [7] | Ki [7] | body weight loss [8, 11] | tolerability of long-term administration [8, 11] | 4T1 metastasis ([8]; 36 days) | 4T1 tumour growth ([8]; 36 days) | in vitro growth inhibition of 4T1 cells [9] | incidence of metastases and other disease-associated pathologies [10, 12] | survival of KPC mice [10, 12] | infiltrating CD8+ T cells in pancreatic lesions ([10]; 14 days after treatment) | levels of CD44high CD8+ lymphocytes in the draining lymph nodes ([10]; after 7 days of treatment) | relative abundance of peripheral Treg in lymph nodes ([10]; after 7 days of treatment)
Cc1ccccc1-n1c(Cn2cnc3c(N)ncnc32)nc2cccc(C)c2c1=O [IC87114] | 3500 nM |  |  |  |  |  |  |  |  |  |  |  |  |  |  |  |  |  |  | 
CC[C@H](Nc1ncnc2[nH]cnc12)c1nc2cccc(F)c2c(=O)n1-c1ccccc1 [Idelalisib] |  | 60 nM | impressive therapeutic impact |  |  |  |  |  |  |  |  |  |  |  |  |  |  |  |  | 
Fc1ccc2[nH]ccc2c1-c1nc(N2CCOCC2)c2sc(CN3CCN(CC4CC4)CC3)cc2n1 [PI-3065] |  | 38 nM |  | No significant activity | 1.5 nM | 110 nM | 600 nM | 130 nM | > 10000 nM | 940 nM | did not induce weight loss | well-tolerated | suppressed | suppressed | not growth-inhibited | reduced | prolonged survival | relatively more | higher levels | reduced
